Measurements: ChEMBL document CHEMBL5120929, “Inhibitor Screen Identifies Covalent Inhibitors of the Protein Histidine Phosphatase PHPT1” (ACS Med Chem Lett, 2022)
Calls of active or inactive are those of the source. The calls are words filed in the database; no cut-off is given here.

Experiments:
[1] = target: T1, 14 kDa phosphohistidine phosphatase (Homo sapiens) (UniProt Q9NRX4); assay: Reversible inhibition of PHPT1 (unknown origin) at 1 mM using DiFMUP as fluorogenic substrate preincubated for 30 mins followed by substrate addition by dialysis method
T1 sequence (whole entry): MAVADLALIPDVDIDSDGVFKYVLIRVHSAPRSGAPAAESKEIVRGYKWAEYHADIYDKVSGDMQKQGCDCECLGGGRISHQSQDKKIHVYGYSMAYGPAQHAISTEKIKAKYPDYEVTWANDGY
How it was run: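 Reversibility was tested by measuring PHPT1 inhibition in the fluorogenic activity assay before and after dialysis.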

[2] = target: T1, 14 kDa phosphohistidine phosphatase (Homo sapiens); assay: Mixed inhibition of PHPT1 (unknown origin) assessed as change in Km and Vmax at above 150 uM using DifMUP as substrate by Michaelis-Menten based analysis
[3] = target: T2, 14 kDa phosphohistidine phosphatase (Homo sapiens, UniProt Q9NRX4); assay: Inhibition of PHPT1 (unknown origin) using DiFMUP as fluorogenic substrate incubated for 30 mins followed by substrate addition and measured every 60 seconds for 30 mins by fluorogenic assay
T2 sequence (Q9NRX4 whole entry): T1 sequence (whole entry)

[4] = target: T1, 14 kDa phosphohistidine phosphatase (Homo sapiens); assay: Competitive inhibition of PHPT1 (unknown origin) assessed as change in Km and Vmax at below 150 uM using DifMUP as substrate by Michaelis-Menten based analysis
[5] = target: T1, 14 kDa phosphohistidine phosphatase (Homo sapiens); assay: Time dependent inhibition of PHPT1 (unknown origin) at 10 uM using DiFMUP as fluorogenic substrate preincubated for 15 to 120 mins followed by substrate addition and measured for 30 mins by fluorogenic assay; conditions: time 45-150 min, TDE = time-dependent effect
[6] = target: T2, 14 kDa phosphohistidine phosphatase; assay: Inhibition of PHPT1 (unknown origin) assessed as inhibition constant measured up to 100 uM incubated up to 30 mins using DiFMUP as fluorogenic substrate by fluorogenic assay
How it was run: (§1)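 Kinetics of time-dependent PHPT1 inactivation in the fluorogenic activity assay. Observed inactivation rate constants (kobs) were plotted against inhibitor concentration to obtain kinact and KI.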

[7] = target: T3, Mediator of RNA polymerase II transcription subunit 25 (Homo sapiens, UniProt Q71SY5); assay: Inhibition of Med25 transcriptional activation in human MCF-7 cells by fluorescence polarization assay; assay type: cell-based; conditions: mcf7
T3 sequence (Q71SY5 whole entry): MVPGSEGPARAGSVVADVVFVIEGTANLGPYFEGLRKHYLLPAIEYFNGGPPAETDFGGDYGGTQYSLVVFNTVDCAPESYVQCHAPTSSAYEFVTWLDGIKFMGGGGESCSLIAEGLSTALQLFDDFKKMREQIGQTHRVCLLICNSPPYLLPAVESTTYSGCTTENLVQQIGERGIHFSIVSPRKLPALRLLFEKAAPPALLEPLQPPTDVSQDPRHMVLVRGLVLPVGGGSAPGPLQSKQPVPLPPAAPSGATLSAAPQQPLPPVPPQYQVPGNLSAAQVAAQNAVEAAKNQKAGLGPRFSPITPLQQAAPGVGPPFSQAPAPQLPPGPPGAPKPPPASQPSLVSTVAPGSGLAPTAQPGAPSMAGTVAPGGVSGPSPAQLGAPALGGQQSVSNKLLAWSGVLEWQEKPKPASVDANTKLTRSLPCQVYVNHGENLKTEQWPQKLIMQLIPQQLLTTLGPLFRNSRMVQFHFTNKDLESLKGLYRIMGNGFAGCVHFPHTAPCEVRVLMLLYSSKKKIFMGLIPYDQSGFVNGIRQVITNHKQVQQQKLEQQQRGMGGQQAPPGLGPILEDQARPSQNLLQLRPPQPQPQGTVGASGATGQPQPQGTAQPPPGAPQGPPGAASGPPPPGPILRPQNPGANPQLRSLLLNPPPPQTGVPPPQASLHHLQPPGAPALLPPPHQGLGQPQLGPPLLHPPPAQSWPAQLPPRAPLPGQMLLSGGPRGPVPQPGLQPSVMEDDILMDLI

[8] = target: T1, 14 kDa phosphohistidine phosphatase (Homo sapiens); assay: Inhibition of PHPT1 (unknown origin) assessed as inactivation constant measured up to 100 uM incubated up to 30 mins using DiFMUP as fluorogenic substrate by fluorogenic assay; how it was run: as §1
[9] = target: T1, 14 kDa phosphohistidine phosphatase (Homo sapiens); assay: Time dependent inhibition of PHPT1 (unknown origin) at 20 uM using DiFMUP as fluorogenic substrate preincubated for 15 to 120 mins followed by substrate addition and measured for 30 mins by fluorogenic assay; conditions: time 45-150 min, TDE = time-dependent effect

| Structure (SMILES) | inhibition [1] | inhibition [2] | IC50 [3] [µM] | inhibition [4] | inhibition [5] | Ki [6] [µM] | IC50 [7] [µM] | Kinact [8] [min⁻¹] | inhibition [9] |
| --- | --- | --- | --- | --- | --- | --- | --- | --- | --- |
| CC(=O)Nc1cc([As](=O)(O)O)ccc1O [ACETARSONE] | Active | Active | 100 | Active | – | – | – | – | – |
| Cc1cc(O)c(C=O)c2c1C(=O)Oc1c(C)c(O)c3c(c1O2)C(O)OC3=O (centres undefined) [NORSTICTIC ACID] | – | – | 7.9 | – | Tde | 90 | 2.3 | 1.7 | – |
| O=[N+]([O-])c1cc([As](=O)(O)O)ccc1O [ROXARSONE] | – | Active | 80 | Active | – | – | – | – | – |
| COc1cc(C)c2c(c1C=O)Oc1c(c(C)c(O)c3c1C(O)OC3=O)OC2=O (centres undefined) [STICTIC ACID] | – | – | 22 | – | – | – | – | – | Tde |
